Measured values: ChEMBL document CHEMBL1687818, “Mechanistic studies of the inactivation of TEM-1 and P99 by NXL104, a novel non-beta-lactam beta-lactamase inhibitor” (Antimicrob Agents Chemother, 2010)

Assays:
[1] = Inhibition of beta-lactamase TEM-1 assessed as inactivation rate constant for longer incubation time yield of enzyme by spectrophotometry
[2] = Inhibition of beta-lactamase TEM-1 assessed as inactivation rate constant by spectrophotometry
How it was run: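 Reporter-substrate method at 37°C: purified TEM-1 at 0.25 nM was added to 100 µM nitrocefin plus inhibitor at various concentrations, and hydrolysis was followed at 485 nm for 60 s. kobs was taken from the time courses, and K and k2 came from a plot of [I]/kobs against [I]. Means of at least two independent experiments.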

Compound | Activity [1] [s⁻¹] | Activity [2] [s⁻¹]
O=C(O)[C@H]1/C(=C/CO)O[C@@H]2CC(=O)N21 | 0.03 | 
NC(=O)[C@@H]1CC[C@@H]2CN1C(=O)N2OS(=O)(=O)O (relative stereo) |  | 0.11
C[C@]1(Cn2ccnn2)[C@H](C(=O)O)N2C(=O)C[C@H]2S1(=O)=O | 0.02 | 
